Source: ChEMBL document CHEMBL4118192, “BET bromodomain ligands: Probing the WPF shelf to improve BRD4 bromodomain affinity and metabolic stability” (Bioorg Med Chem, 2018)

Legend:
[1] = Apparent half life in human liver microsomes at 3 uM; format: ADME, microsome; details: read-out: t1/2(app)
[2] = Intrinsic clearance in human liver microsomes at 3 uM; format: ADME, microsome; details: read-out: CLH
[3] = test system: A498; assay: Growth inhibition of human A498 cells after 48 hrs by SRB assay; format: functional; details: A498, 48 h
Outline: (§1)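 In-house assay. Cells were seeded into 96-well plates at a density for exponential growth and treated with a concentration range for 48 h. They were then fixed in 10% (w/v) TCA and stained with sulforhodamine B. The 50% growth-inhibitory concentration relative to control cells was calculated as the mean of three repeats ± standard deviation.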

[4] = test system: HT-29; assay: Growth inhibition of human HT-29 cells after 48 hrs by SRB assay; format: functional; details: HT-29, 48 h; outline: as §1
[5] = test system: CCRF-CEM; assay: Growth inhibition of human CCRF-CEM cells at 10 uM after 48 hrs by sulforhodamine B assay relative to control; format: functional; details: read-out: GI
Outline: (§2)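 NCI-60 single-dose screen at 10 μM for 48 h. Percent growth inhibition was measured by sulforhodamine B staining of cellular protein.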

[6] = test system: SF-268; assay: Growth inhibition of human SF268 cells at 10 uM after 48 hrs by sulforhodamine B assay relative to control; format: functional; details: SF-268, 48 h, read-out: GI
Outline: (§3)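 NCI-60 human cancer cell line screen, single-dose pass: cells exposed to 10 μM for 48 h. Cellular protein content read out by sulforhodamine B staining, and growth inhibition expressed relative to untreated control.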

[7] = test system: SK-MEL-28; assay: Growth inhibition of human SK-MEL-28 cells at 10 uM after 48 hrs by sulforhodamine B assay relative to control; format: functional; details: SK-MEL-28, 48 h, read-out: GI; outline: as §3
[8] = test system: OVCAR-3; assay: Growth inhibition of human OVCAR3 cells at 10 uM after 48 hrs by sulforhodamine B assay relative to control; format: functional; details: OVCAR-3, 48 h, read-out: GI; outline: as §3
[9] = test system: 786-0; assay: Growth inhibition of human 786-0 cells at 10 uM after 48 hrs by sulforhodamine B assay relative to control; format: functional; details: 786-0, 48 h, read-out: GI; outline: as §2
[10] = test system: SNB-75; assay: Growth inhibition of human SNB75 cells after 48 hrs by sulforhodamine B assay; format: functional; details: SNB-75, 48 h
Outline: (§4)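 NCI-60 panel follow-up: five concentrations from 10 nM to 100 μM, 48 h exposure. Growth read by sulforhodamine B protein staining. GI50 derived from the concentration-response, with the concentration for total growth inhibition (TGI) also recorded when below 100 μM.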

[11] = test system: Malme-3M; assay: Growth inhibition of human MALME-3M cells after 48 hrs by sulforhodamine B assay; format: functional
Outline: (§5)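 NCI-60 panel screen. Cells were exposed for 48 h at five concentrations between 10 nM and 100 μM. Cellular protein was read by sulforhodamine B staining, and GI50 and total growth inhibition (TGI) concentrations were derived.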

[12] = test system: MDA-MB-435; assay: Growth inhibition of human MDA-MB-435 cells after 48 hrs by sulforhodamine B assay; format: functional; details: MDA-MB-435, 48 h; outline: as §5
[13] = test system: SN12C; assay: Growth inhibition of human SN12C cells after 48 hrs by sulforhodamine B assay; format: functional; outline: as §4
[14] = test system: MDA-MB-231; assay: Growth inhibition of human MDA-MB-231 cells after 48 hrs by sulforhodamine B assay; format: functional; details: MDA-MB-231, 48 h; outline: as §5
[15] = molecular target: ATPase family AAA domain-containing protein 2B (Homo sapiens) (UniProt Q9ULI0); assay: Inhibition of human partial length ATAD2B (Q955 to R1082 residues) expressed in bacterial expression system assessed as residual activity at 1 uM by BROMOscan assay relative to control
[16] = molecular target: Bromodomain-containing protein 2 (Homo sapiens) (UniProt P25440); assay: Inhibition of human partial length BRD2 bromodomain 1 (K71 to N194 residues) expressed in bacterial expression system assessed as residual activity at 1 uM by BROMOscan assay relative to control
[17] = molecular target: Bromodomain-containing protein 3 (Homo sapiens) (UniProt Q15059); assay: Inhibition of human partial length BRD3 bromodomain 1 (P24 to E144 residues) expressed in bacterial expression system assessed as residual activity at 1 uM by BROMOscan assay relative to control
[18] = molecular target: Bromodomain-containing protein 4 (Homo sapiens, UniProt O60885); assay: Inhibition of human partial length BRD4 bromodomain 1 (N44 to E168 residues) expressed in bacterial expression system assessed as residual activity at 1 uM by BROMOscan assay relative to control
[19] = molecular target: Bromodomain-containing protein 9 (Homo sapiens) (UniProt Q9H8M2); assay: Inhibition of human partial length BRD9 (R130 to V259 residues) expressed in bacterial expression system assessed as residual activity at 1 uM by BROMOscan assay relative to control
[20] = molecular target: Bromodomain testis-specific protein (Homo sapiens) (UniProt Q58F21); assay: Inhibition of human partial length BRDT bromodomain 1 (N21 to E137 residues) expressed in bacterial expression system assessed as residual activity at 1 uM by BROMOscan assay relative to control
[21] = molecular target: Peregrin (Homo sapiens) (UniProt P55201); assay: Inhibition of human partial length BRPF1 (E627 to G740 residues) expressed in bacterial expression system assessed as residual activity at 1 uM by BROMOscan assay relative to control
[22] = molecular target: Histone acetyltransferase KAT2B (Homo sapiens) (UniProt Q92831); assay: Inhibition of human partial length PCAF (G715 to D831 residues) expressed in bacterial expression system assessed as residual activity at 1 uM by BROMOscan assay relative to control
[23] = molecular target: SWI/SNF-related matrix-associated actin-dependent regulator of chromatin subfamily A member 4 (Homo sapiens) (UniProt P51532); assay: Inhibition of human partial length SMARCA4 (A1448 to S1575 residues) expressed in bacterial expression system assessed as residual activity at 1 uM by BROMOscan assay relative to control
[24] = molecular target: Bromodomain and WD repeat-containing protein 1 (Homo sapiens) (UniProt Q9NSI6); assay: Inhibition of human partial length WDR9 bromodomain 2 (A1310 to E1430 residues) expressed in bacterial expression system assessed as residual activity at 1 uM by BROMOscan assay relative to control
[25] = test system: U-251; assay: Growth inhibition of human U251 cells at 10 uM after 48 hrs by sulforhodamine B assay relative to control; format: functional; details: U-251, 48 h, read-out: GI
Outline: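 NCI-60 human cancer cell line screen, single dose of 10 μM for 48 h. Cellular protein content read by sulforhodamine B staining; growth inhibition expressed relative to untreated control.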

[26] = test system: NCI-H23; assay: Growth inhibition of human NCI-H23 cells after 48 hrs by sulforhodamine B assay; format: functional; details: NCI-H23, 48 h; outline: as §4
[27] = test system: UACC-62; assay: Growth inhibition of human UACC62 cells after 48 hrs by sulforhodamine B assay; format: functional; details: UACC-62, 48 h
Outline: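 NCI-60 panel cells treated at five concentrations from 10 nM to 100 μM for 48 h. Read-out by sulforhodamine B protein stain. GI50 and total growth inhibition (TGI, if below 100 μM) taken from the concentration-response data.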

[28] = test system: PC-3; assay: Growth inhibition of human PC3 cells after 48 hrs by sulforhodamine B assay; format: functional; details: PC-3, 48 h; outline: as §4

Chain of Bromodomain-containing protein 2 (Homo sapiens) (P25440 whole entry, looked up, the tested form may be a part): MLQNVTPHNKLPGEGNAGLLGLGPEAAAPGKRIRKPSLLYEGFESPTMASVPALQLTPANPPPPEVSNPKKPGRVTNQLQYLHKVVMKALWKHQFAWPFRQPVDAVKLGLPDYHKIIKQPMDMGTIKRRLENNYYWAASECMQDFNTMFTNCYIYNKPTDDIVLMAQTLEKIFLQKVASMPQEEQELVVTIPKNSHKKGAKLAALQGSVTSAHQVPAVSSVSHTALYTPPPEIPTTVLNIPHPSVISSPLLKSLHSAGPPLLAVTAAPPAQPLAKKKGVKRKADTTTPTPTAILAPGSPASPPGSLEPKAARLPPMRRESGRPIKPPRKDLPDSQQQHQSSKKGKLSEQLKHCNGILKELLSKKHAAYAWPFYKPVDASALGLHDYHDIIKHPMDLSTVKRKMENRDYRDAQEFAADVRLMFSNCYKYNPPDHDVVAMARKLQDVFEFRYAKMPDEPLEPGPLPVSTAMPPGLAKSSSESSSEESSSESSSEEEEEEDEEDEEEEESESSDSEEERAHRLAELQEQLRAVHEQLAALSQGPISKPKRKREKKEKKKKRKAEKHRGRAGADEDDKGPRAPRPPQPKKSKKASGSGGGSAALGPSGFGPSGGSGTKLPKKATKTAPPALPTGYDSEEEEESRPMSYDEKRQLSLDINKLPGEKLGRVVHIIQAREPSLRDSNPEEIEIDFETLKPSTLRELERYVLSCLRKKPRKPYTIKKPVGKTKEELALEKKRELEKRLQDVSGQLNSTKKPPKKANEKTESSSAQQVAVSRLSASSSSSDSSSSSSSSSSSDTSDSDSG
Chain of Bromodomain-containing protein 3 (Homo sapiens) (Q15059 2-726 limits assumed): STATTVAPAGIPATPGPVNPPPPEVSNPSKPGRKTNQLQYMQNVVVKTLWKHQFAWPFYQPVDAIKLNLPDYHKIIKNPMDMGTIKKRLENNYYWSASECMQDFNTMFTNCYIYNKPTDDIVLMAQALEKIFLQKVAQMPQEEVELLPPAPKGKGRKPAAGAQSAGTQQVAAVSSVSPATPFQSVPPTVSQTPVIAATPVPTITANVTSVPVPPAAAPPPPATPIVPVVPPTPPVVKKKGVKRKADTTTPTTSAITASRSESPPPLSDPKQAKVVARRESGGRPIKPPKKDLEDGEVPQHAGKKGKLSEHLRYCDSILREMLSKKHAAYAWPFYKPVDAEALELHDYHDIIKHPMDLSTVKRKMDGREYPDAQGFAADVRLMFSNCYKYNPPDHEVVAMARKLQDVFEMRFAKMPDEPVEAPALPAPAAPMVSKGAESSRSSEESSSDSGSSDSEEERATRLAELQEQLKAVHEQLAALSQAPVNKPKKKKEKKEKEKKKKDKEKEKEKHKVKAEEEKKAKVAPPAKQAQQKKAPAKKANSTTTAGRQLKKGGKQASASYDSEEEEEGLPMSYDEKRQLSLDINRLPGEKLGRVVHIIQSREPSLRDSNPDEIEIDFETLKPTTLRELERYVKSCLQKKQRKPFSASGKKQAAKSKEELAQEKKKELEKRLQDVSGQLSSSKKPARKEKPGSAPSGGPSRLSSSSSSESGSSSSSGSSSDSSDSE
Chain of Bromodomain and WD repeat-containing protein 1 (Homo sapiens) (Q9NSI6 whole entry, the tested form may be a part): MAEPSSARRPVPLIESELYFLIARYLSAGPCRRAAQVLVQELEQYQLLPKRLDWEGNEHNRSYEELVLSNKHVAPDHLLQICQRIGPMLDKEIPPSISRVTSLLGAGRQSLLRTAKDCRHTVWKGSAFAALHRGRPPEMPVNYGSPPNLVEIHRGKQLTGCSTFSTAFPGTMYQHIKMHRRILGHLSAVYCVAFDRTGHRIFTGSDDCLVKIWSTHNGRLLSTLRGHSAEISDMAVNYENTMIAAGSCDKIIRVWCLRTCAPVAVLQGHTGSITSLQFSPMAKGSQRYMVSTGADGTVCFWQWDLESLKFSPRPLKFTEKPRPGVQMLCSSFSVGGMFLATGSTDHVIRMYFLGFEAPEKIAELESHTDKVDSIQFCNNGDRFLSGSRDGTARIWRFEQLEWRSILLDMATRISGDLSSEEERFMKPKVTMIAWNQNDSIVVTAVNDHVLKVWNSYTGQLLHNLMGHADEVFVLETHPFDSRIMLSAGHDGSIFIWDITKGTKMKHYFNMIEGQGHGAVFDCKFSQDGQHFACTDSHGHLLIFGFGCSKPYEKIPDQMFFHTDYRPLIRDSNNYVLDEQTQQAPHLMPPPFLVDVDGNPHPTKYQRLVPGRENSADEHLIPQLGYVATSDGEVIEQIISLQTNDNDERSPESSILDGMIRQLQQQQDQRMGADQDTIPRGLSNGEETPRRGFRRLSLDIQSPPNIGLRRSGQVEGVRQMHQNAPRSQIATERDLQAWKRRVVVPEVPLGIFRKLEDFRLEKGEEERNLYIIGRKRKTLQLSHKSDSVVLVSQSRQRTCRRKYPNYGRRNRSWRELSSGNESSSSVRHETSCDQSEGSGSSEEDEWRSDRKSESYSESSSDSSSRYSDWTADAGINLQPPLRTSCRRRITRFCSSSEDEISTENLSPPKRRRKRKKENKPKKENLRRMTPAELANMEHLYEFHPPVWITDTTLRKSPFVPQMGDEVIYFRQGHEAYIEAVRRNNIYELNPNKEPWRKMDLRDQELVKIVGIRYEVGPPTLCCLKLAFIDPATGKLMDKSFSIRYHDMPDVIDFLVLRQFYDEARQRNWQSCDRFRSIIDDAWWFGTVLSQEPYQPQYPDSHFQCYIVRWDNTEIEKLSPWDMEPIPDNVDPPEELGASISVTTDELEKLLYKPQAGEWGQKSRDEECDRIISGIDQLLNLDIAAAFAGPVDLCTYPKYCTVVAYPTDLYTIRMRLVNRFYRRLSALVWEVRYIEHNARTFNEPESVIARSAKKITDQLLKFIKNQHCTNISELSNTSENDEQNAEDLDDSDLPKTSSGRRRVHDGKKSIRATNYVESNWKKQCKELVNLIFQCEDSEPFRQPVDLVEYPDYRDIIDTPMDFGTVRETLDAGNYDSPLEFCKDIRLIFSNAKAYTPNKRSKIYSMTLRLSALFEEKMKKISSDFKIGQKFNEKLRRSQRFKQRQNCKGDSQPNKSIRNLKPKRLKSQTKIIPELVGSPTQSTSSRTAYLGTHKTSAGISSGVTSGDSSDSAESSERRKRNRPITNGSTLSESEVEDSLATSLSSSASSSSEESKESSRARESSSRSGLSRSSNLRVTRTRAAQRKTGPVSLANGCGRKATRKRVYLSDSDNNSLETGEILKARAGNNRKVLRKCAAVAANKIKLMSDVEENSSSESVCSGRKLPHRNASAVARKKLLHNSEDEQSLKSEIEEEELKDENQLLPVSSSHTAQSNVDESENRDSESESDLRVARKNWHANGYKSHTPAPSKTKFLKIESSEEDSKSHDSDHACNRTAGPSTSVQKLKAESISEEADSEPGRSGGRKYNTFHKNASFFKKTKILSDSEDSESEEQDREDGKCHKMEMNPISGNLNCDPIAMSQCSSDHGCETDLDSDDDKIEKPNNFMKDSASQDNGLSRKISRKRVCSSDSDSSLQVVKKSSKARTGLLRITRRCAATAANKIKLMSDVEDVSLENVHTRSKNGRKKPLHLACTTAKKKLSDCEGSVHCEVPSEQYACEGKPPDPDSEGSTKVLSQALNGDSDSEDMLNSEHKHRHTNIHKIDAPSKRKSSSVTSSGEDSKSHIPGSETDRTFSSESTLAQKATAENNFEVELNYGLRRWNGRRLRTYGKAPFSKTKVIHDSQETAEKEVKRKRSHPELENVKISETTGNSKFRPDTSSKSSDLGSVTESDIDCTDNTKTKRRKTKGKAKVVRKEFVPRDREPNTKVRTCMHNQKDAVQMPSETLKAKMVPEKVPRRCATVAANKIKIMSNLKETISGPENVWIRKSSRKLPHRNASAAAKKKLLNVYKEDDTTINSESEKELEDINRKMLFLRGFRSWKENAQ
Chain of Histone acetyltransferase KAT2B (Homo sapiens) (Q92831 whole entry, looked up, the tested form may be a part): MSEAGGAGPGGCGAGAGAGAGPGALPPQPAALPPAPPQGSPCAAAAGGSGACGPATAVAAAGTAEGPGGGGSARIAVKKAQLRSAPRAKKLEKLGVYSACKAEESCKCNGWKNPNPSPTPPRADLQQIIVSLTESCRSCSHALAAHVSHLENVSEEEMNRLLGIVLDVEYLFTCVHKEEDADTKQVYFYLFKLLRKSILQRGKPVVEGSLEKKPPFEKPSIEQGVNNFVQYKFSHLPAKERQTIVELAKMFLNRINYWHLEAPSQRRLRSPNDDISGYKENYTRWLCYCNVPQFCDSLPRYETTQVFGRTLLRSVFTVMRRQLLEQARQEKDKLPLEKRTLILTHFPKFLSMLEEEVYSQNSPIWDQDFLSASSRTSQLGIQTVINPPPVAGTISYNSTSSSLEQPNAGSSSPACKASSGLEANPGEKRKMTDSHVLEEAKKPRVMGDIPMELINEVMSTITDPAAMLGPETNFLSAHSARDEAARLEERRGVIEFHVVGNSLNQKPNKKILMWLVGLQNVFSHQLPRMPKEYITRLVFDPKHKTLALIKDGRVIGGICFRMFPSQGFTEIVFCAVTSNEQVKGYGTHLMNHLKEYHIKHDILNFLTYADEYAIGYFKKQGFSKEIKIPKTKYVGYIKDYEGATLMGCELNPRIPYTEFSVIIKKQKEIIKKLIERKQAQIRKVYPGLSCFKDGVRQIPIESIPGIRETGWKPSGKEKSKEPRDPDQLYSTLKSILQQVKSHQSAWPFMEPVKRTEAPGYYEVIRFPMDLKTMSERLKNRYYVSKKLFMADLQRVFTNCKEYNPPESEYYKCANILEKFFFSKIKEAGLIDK

Row | Structure (SMILES) | GI50 [3] [µM] | TGI [3] [µM] | GI50 [4] [µM] | inhibition of growth at 10 µM [5] [%] | inhibition of growth at 10 µM [6] [%] | inhibition of growth at 10 µM [7] [%] | inhibition of growth at 10 µM [8] [%] | inhibition of growth at 10 µM [9] [%] | GI50 [10] [µM] | GI50 [12] [µM] | GI50 [13] [µM] | GI50 [14] [µM] | also measured
1 | Cc1noc(C)c1-c1cc(O)cc(C(O)c2ccccc2)c1 (stereo unspecified) | 1.58 to 2.6 | 20.3 | 4.54 to 5.79 | 53.3 | 28.5 | 38.8 | 53.3 | 45.2 | 0.423 | 3.48 | 3.99 | 3.92 | half-life at 3 µM [1]: 39.8 min; microsomal CLint at 3 µM [2]: 34.8 µL/min/mg; GI50 [11]: 28.9 µM; Activity [15]: 66%; Activity [16]: 1.4%; Activity [17]: 0.5%; Activity [18]: 3.7%; Activity [19]: 100%; Activity [20]: 8.8%; Activity [21]: 100%; Activity [22]: 93%; Activity [23]: 100%; Activity [24]: 100%
2 | COc1ccccc1S(=O)(=O)Nc1ccc2c(c1)CN(C)C(=O)N2 | 1.8 | 6 | 3 | 51.1 | 27.1 | 51.1 | 67.8 | 27.3 | 0.4 | 2.6 | 6.8 | 3.5 | inhibition of growth at 10 µM [25]: 50%; GI50 [26]: 8.5 µM; GI50 [27]: 0.7 µM; GI50 [28]: 28.2 µM
